Structures can show the parent of a compound that is named as a salt. Activity calls are given as the source filed them. The calls are words filed in the database; no cut-off is given here.
How the values were obtained:
[1] = biological target: Bifunctional dihydrofolate reductase-thymidylate synthase (Plasmodium falciparum K1) (UniProt P13922); assay: Inhibition of Plasmodium falciparum DHFR at 10 uM using DHF as substrate preincubated for 15 mins followed DHF addition measured after 15 mins by spectrophotometric method
In short: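 Purified P. falciparum DHFR was preincubated 15 min on ice with compound in 100 uM NADPH, 50 mM TES pH 7.0, 1 mM EDTA, 75 mM 2-mercaptoethanol and 1 mg/mL BSA. DHF was then added to start the reaction. NADPH oxidation was followed at 340 nm, and percent inhibition was taken at 10 µM.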

[2] = biological target: T1, Bifunctional dihydrofolate reductase-thymidylate synthase (Plasmodium falciparum K1, UniProt P13922); assay: Inhibition of Plasmodium falciparum DHFR using DHF as substrate preincubated for 15 mins followed DHF addition measured after 15 mins by spectrophotometric method
In short: (§1)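 Purified PfDHFR was preincubated with graded compound concentrations for 15 min on ice in 100 uM NADPH, 50 mM TES pH 7.0, 1 mM EDTA, 75 mM 2-mercaptoethanol and 1 mg/mL BSA. DHF was then added to start the reaction, and NADPH oxidation was followed at 340 nm. IC50 came from percent-inhibition versus concentration plots, three independent experiments.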

[3] = biological target: T2, Falcipain 2 (Plasmodium falciparum) (UniProt Q9N6S8); assay: Inhibition of Plasmodium falciparum FP2 at 10 uM using Z-Leu-Arg-AMC as substrate preincubated for 30 min followed by substrate addition measured after 30 mins by spectrofluorimetric method
T2 sequence (whole entry): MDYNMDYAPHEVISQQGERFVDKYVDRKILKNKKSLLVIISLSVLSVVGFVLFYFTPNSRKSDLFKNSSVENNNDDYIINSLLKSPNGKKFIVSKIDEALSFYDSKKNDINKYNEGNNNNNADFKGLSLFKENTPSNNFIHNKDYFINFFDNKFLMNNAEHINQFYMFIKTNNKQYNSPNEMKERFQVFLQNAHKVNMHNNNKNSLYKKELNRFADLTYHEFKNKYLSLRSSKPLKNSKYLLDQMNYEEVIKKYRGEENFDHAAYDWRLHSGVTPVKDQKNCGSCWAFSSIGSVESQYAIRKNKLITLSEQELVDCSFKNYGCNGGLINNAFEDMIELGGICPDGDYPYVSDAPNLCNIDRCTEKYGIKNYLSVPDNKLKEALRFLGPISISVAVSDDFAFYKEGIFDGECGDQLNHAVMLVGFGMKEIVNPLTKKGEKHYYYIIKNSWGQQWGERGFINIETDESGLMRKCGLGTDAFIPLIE
In short: (§2)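 FP-2 (30 nM) was preincubated 30 min at room temperature with compound in 100 mM sodium acetate, 10 mM DTT, pH 5.5, with DMSO at most 1%. The fluorescence increase was then monitored for 30 min at room temperature. Percent inhibition was screened at 10 µM. IC50 values were fitted from percent inhibition versus concentration, using three independent experiments.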

Falcipain 2 [4] = biological target: T3, Falcipain 2 (Plasmodium falciparum, UniProt Q9N6S8); assay: Inhibition of Plasmodium falciparum FP2 using Z-Leu-Arg-AMC as substrate preincubated for 30 min followed by substrate addition measured after 30 mins by spectrofluorimetric method; in short: as §2
T3 sequence (Q9N6S8 whole entry): T2 sequence (whole entry)

Plasmodium falciparum [5] = assay: Antimalarial activity against mid-ring stage of multidrug-sensitive Plasmodium falciparum 3D7 infected in human O-positive erythrocytes after 72 hrs by SYBR Green I dye-based fluorescence assay; type: functional, organism-based; settings: 3D7, 72 h
In short: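 Cultures were synchronised with 5% sorbitol to over 80% rings, and parasites at mid-ring stage (6–10 h post-invasion) were used at 1% parasitemia and 2% hematocrit. […] Growth ran 72 h at 37 °C under 5% CO₂, 5% O₂, 90% N₂. Cells were lysed in saponin/Triton X-100 buffer with 5X SYBR Green I, kept 2 h in the dark, and fluorescence was read at 485/535 nm.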

[6] = biological target: T1, Bifunctional dihydrofolate reductase-thymidylate synthase; assay: Inhibition of Plasmodium falciparum DHFR; in short: as §1
Falcipain 2 [7] = biological target: T3, Falcipain 2; assay: Inhibition of Plasmodium falciparum FP2; in short: as §2
Plasmodium falciparum [8] = assay: Antimalarial activity against mid-ring stage of Plasmodium falciparum GB4 infected in human O-positive erythrocytes after 72 hrs by SYBR Green I dye-based fluorescence assay; type: functional, organism-based; settings: GB4, 72 h
In short: (§3)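 Sorbitol-synchronised (>80% ring) […] cultures were used at the mid-ring stage (6-10 h post-invasion), at 1% parasitemia and 2% hematocrit, with serial compound dilutions (Dd2 top concentration 10 µM). Incubation was 72 h at 37 °C under 5% CO₂/5% O₂/90% N₂. Cells were then lysed with saponin/Triton X-100 buffer containing 5X SYBR Green I, kept 2 h in the dark, and read at ex 485/em 535 nm.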

Plasmodium berghei = assay: In vivo antimalarial activity against Plasmodium berghei ANKA infected in BALB/c mouse assessed as reduction in parasitemia at 20 mg/kg, po administered daily for 4 days by Giemsa staining-based method; type: functional, organism-based
In short: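 BALB/c mice were infected with P. berghei ANKA. Starting 24 h later, they received 20 mg/kg test compound or control orally once daily for 4 days. Parasitemia was counted on Giemsa-stained blood smears every day over 10 days.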

Plasmodium falciparum [9] = assay: Antimalarial activity against mid-ring stage of chloroquine-resistant Plasmodium falciparum Dd2 infected in human O-positive erythrocytes after 72 hrs by SYBR Green I dye-based fluorescence assay; type: functional, organism-based; settings: Dd2, 72 h; in short: as §3
Plasmodium falciparum [10] = assay: Antimalarial activity against mid-ring stage of Plasmodium falciparum Fab9 infected in human O-positive erythrocytes after 72 hrs by SYBR Green I dye-based fluorescence assay; type: functional, organism-based; settings: Fab9, 72 h; in short: as §3
Plasmodium falciparum [11] = assay: Antimalarial activity against mid-ring stage of chloroquine-resistant Plasmodium falciparum Dd2 infected in human O-positive erythrocytes at 20 uM after 72 hrs by SYBR Green I dye-based fluorescence assay; type: functional
Plasmodium falciparum [12] = assay: Antimalarial activity against mid-ring stage of multidrug-sensitive Plasmodium falciparum 3D7 infected in human O-positive erythrocytes at 20 uM after 72 hrs by SYBR Green I dye-based fluorescence assay; type: functional

T1 sequence (P13922 whole entry): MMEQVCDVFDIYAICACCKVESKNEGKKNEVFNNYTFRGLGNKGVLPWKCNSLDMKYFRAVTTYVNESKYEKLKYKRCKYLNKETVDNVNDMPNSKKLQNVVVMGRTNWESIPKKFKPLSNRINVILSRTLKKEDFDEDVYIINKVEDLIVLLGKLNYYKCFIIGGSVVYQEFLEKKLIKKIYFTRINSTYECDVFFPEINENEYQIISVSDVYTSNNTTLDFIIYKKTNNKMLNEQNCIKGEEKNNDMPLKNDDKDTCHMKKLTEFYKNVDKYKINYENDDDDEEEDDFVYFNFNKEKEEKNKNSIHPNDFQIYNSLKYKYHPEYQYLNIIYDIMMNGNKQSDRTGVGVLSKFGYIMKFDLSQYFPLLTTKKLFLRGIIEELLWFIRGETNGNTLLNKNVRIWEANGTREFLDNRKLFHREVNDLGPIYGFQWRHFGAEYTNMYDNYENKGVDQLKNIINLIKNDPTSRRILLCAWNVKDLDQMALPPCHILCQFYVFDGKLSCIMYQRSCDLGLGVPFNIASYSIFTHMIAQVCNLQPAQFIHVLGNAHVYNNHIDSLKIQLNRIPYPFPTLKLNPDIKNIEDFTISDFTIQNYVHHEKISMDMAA
Bifunctional dihydrofolate reductase-thymidylate synthase (Plasmodium falciparum K1), sequence (P13922 whole entry, looked up): as the sequence (P13922 whole entry) above

Structure (SMILES)	inhibition [1] [%]	IC50 [2] [nM]	inhibition [3] [%]	IC50 (Falcipain 2 [4]) [nM]	also measured
COc1cc(OC)cc(C(=O)NCCc2ccc(CNc3ccc4nc(N)nc(N)c4c3)cc2)c1	100	32.1	41.1	–	–
Nc1nc(N)c2cc(NCc3ccc(CCNC(=O)C4CCCCC4)cc3)ccc2n1	96	226	66.6	7700	–
Nc1nc(N)c2cc(NCc3ccc(CCNC(=O)c4ccccc4F)cc3)ccc2n1	100	180	44.6	–	–
Nc1nc(N)c2cc(NCc3ccc(CCNC(=O)c4ccc([N+](=O)[O-])cc4)cc3)ccc2n1	94.7	55.6	67	10000	IC50 (Plasmodium falciparum [5]): 105 nM
O=C(CCc1ccc(S(=O)(=O)NCCc2ccccc2)cc1)Nc1ccc2c(c1)OCCO2	–	–	–	–	IC50 [6]: 35500 nM; IC50 (Falcipain 2 [7]): 54200 nM
COc1ccc(C(=O)NCCc2ccc(CNc3ccc4nc(N)nc(N)c4c3)cc2)cc1	95.1	157	21.2	–	–
COc1ccc(OC)c(CNc2ccc3nc(N)nc(N)c3c2Cl)c1	–	–	–	–	IC50 [6]: 0.39 nM
Cc1nc(N)nc(N)c1OCCCOc1cc(Cl)c(Cl)cc1Cl	–	–	–	–	IC50 [6]: 229 nM
Nc1nc(N)c2cc(NCc3ccc(CCNC(=O)c4ccc5ccccc5c4)cc3)ccc2n1	100	67.9	46.4	–	–
CC(C)(C)C1CCC(C(=O)NCCc2ccc(CNc3ccc4nc(N)nc(N)c4c3)cc2)CC1 (stereo not drawn)	99.9	290	55.8	7400	–
Nc1nc(N)c2cc(NCc3ccc(CCNC(=O)c4ccco4)cc3)ccc2n1	97.8	107	28.9	–	–
CC(C)C[C@H](NC(=O)[C@@H]1O[C@H]1C(=O)O)C(=O)NCCCCN=C(N)N	–	–	–	57.2	–
Nc1nc(N)c2cc(NCc3ccc(CCNC(=O)c4ccc(F)cc4)cc3)ccc2n1	96.7	118	52.7	6700	IC50 (Plasmodium falciparum [5]): 391 nM
Nc1nc(N)c2cc(NCc3ccc(CCNC(=O)c4ccc5c(c4)OCCO5)cc3)ccc2n1	100	80.9	34.9	–	–
Nc1nc(N)c2cc(NCc3ccc(CCNC(=O)c4cccs4)cc3)ccc2n1	97.4	84.1	67.6	10000	IC50 (Plasmodium falciparum [8]): 23.4 nM; Activity (Plasmodium berghei): Active; IC50 (Plasmodium falciparum [9]): 1200 nM; IC50 (Plasmodium falciparum [10]): 14.2 nM; IC50 (Plasmodium falciparum [5]): 53.1 nM
Nc1nc(N)c2cc(NCc3ccc(CCNC(=O)c4cccc(F)c4)cc3)ccc2n1	98.5	50.6	49.8	–	–
CCc1nnc(NC(=O)CCc2ccc(S(=O)(=O)Nc3ccc(F)cc3)cc2)s1	59.2	6300	64.7	7000	IC50 [6]: 6300 nM; Activity (Plasmodium falciparum [11]): 6.2%; IC50 (Falcipain 2 [7]): 7000 nM; Activity (Plasmodium falciparum [12]): 7.9%
CC1(C)N=C(N)N=C(N)N1OCCCOc1cc(Cl)c(Cl)cc1Cl	–	–	–	–	IC50 [6]: 0.57 nM
Nc1nc(N)c2cc(NCc3ccc(CCNC(=O)c4ccc5c(c4)OCO5)cc3)ccc2n1	100	26.2	59.2	5100	IC50 (Plasmodium falciparum [5]): 78.6 nM
Nc1nc(N)c2cc(NCc3ccc(CCNC(=O)c4ccncc4)cc3)ccc2n1	51.5	–	22.9	–	–
COc1ccc(C(=O)NCCc2ccc(CNc3ccc4nc(N)nc(N)c4c3)cc2)cc1Cl	51.2	–	37.6	–	–
Nc1nc(N)c2cc(NCc3ccc(CCNC(=O)Cc4ccccc4)cc3)ccc2n1	92.4	70.1	65	7600	IC50 (Plasmodium falciparum [5]): 266 nM
CC1(C)N=C(N)N=C(N)N1c1ccc(Cl)cc1 [CHLORCYCLOGUANIL HYDROCHLORIDE]	–	–	–	–	IC50 [6]: 1.5 nM
Nc1nc(N)c2cc(NCc3ccc(CCNC(=O)CCc4ccccc4)cc3)ccc2n1	98.6	185	55.2	4900	–
Nc1nc(N)c2cc(NCc3ccc(CCNC(=O)c4ccc(Cl)cc4F)cc3)ccc2n1	68.2	–	62.4	9100	–
Nc1nc(N)c2cc(NCc3ccc(CCNC(=O)c4ccc(C(F)(F)F)cc4)cc3)ccc2n1	96.4	21.3	21.5	–	–
COc1ccc(C(=O)NCCc2ccc(CNc3ccc4nc(N)nc(N)c4c3)cc2)cc1OC	100	61.1	31.3	–	–
CCc1nc(N)nc(N)c1-c1ccc(Cl)cc1 [PYRIMETHAMINE]	–	–	–	–	Activity (Plasmodium berghei): Active; IC50 (Plasmodium falciparum [9]): > 10000 nM
COc1cccc(C(=O)NCCc2ccc(CNc3ccc4nc(N)nc(N)c4c3)cc2)c1	96.8	39.6	52.6	6200	Activity (Plasmodium berghei): Active; IC50 (Plasmodium falciparum [9]): 2200 nM; IC50 (Plasmodium falciparum [5]): 60.5 nM
C[C@@H]1CC[C@H]2[C@@H](C)C(=O)O[C@@H]3O[C@@]4(C)CC[C@@H]1[C@]32OO4 [ARTEMISININ]	–	–	–	–	IC50 (Plasmodium falciparum [8]): 2.2 nM; Activity (Plasmodium berghei): Active; IC50 (Plasmodium falciparum [10]): 5.2 nM; IC50 (Plasmodium falciparum [5]): 4.1 nM

— ChEMBL document CHEMBL4177676, “Discovery of new antimalarial agents: Second-generation dual inhibitors against FP-2 and PfDHFR via fragments assembely” (Bioorg Med Chem, 2017)
